Test results taken from ChEMBL document CHEMBL2034859, “Simple, fast and efficient synthesis of β-keto esters from the esters of heteroaryl compounds, its antimicrobial study and cytotoxicity towards various cancer cell lines” (Bioorg Med Chem Lett, 2012).
In brackets after ≈: the same amount, converted by molar mass.

How the values were obtained:
ACHN = assay: Cytotoxicity against human ACHN cells at 10 uM after 48 hrs by WST-1 assay; assay type: functional
Outline: (§1)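 Cells from ATCC were grown in DMEM with 10% heat-inactivated FBS at 37 °C in 5% CO2. Log-phase cells were seeded at 5 × 10^3 per well and left to recover overnight. They were then exposed to a range of compound concentrations for 48 h, with 0.2% DMSO as the vehicle control. CCK-8 (WST) reagent was added for 2 h and absorbance was measured.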

Pseudomonas aeruginosa [1] = assay: Antibacterial activity against Pseudomonas aeruginosa ATCC 27853 after 24 hrs by disc diffusion method; assay type: functional
Outline: (§2)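 Disc diffusion susceptibility test. The Klebsiella pneumoniae strain was a recultured isolate, not an ATCC stock.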

NCI-H460 = assay: Cytotoxicity against human NCI-H460 cells at 10 uM after 48 hrs by WST-1 assay; assay type: functional
Outline: (§3)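 Cells from ATCC, grown in DMEM with 10% heat-inactivated FBS at 37 °C in humidified 5% CO2. Log-phase cells seeded at 5 × 10^3 cells/well and left to recover overnight, then exposed to varying compound concentrations for 48 h. Controls received medium with 0.2% DMSO vehicle. CCK-8 ([…]) reagent added at 5 µL/well for 2 h, then absorbance read.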

HCT-116 = assay: Cytotoxicity against human HCT116 cells at 10 uM after 48 hrs by WST-1 assay; assay type: functional; outline: as §1
Staphylococcus aureus [2] = assay: Antibacterial activity against Staphylococcus aureus ATCC 25923 after 24 hrs by disc diffusion method; assay type: functional; outline: as §2
Escherichia coli [3] = assay: Antibacterial activity against Escherichia coli ATCC 25922 after 24 hrs by disc diffusion method; assay type: functional; outline: as §2
[4] = tested on: Trichophyton mentagrophytes; assay: Antifungal activity against Trichophyton mentagrophytes after 3 to 4 days by disc diffusion method; assay type: functional
Calu-1 = assay: Cytotoxicity against human Calu1 cells at 10 uM after 48 hrs by WST-1 assay; assay type: functional; outline: as §1
Aspergillus flavus [5] = assay: Antifungal activity against Aspergillus flavus NCIM 524 after 3 to 4 days by serial plate dilution method
Klebsiella pneumoniae [6] = assay: Antibacterial activity against Klebsiella pneumoniae after 24 hrs; assay type: functional
Klebsiella pneumoniae [7] = assay: Antibacterial activity against Klebsiella pneumoniae after 24 hrs by disc diffusion method; assay type: functional; outline: as §2
[8] = tested on: Trichophyton mentagrophytes; assay: Antifungal activity against Trichophyton mentagrophytes after 3 to 4 days; assay type: functional
Outline: (§4)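 Compounds were dissolved in DMSO and tested by serial plate dilution. Activity was read as the diameter of the inhibition zone, with ciclopiroxolamine as the reference standard. Penicillium marneffei and Trichophyton mentagrophytes were recultured isolates.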

Pseudomonas aeruginosa [9] = assay: Antibacterial activity against Pseudomonas aeruginosa ATCC 27853 after 24 hrs; assay type: functional; conditions: ATCC 27853, 24 h
Staphylococcus aureus [10] = assay: Antibacterial activity against Staphylococcus aureus ATCC 25923 after 24 hrs; assay type: functional; conditions: ATCC 25923, 24 h
Talaromyces marneffei [11] = assay: Antifungal activity against Penicillium marneffei after 3 to 4 days; assay type: functional
Talaromyces marneffei [12] = assay: Antifungal activity against Penicillium marneffei after 3 to 4 days by disc diffusion method; assay type: functional
Aspergillus fumigatus [13] = assay: Antifungal activity against Aspergillus fumigatus NCIM 902 after 3 to 4 days; assay type: functional; outline: as §4
Escherichia coli [14] = assay: Antibacterial activity against Escherichia coli ATCC 25922 after 24 hrs; assay type: functional; conditions: ATCC 25922, 24 h
Aspergillus fumigatus [15] = assay: Antifungal activity against Aspergillus fumigatus NCIM 902 after 3 to 4 days by disc diffusion method; assay type: functional
PANC-1 = assay: Cytotoxicity against human PANC1 cells at 10 uM after 48 hrs by WST-1 assay; assay type: functional; outline: as §3
Aspergillus flavus [16] = assay: Antifungal activity against Aspergillus flavus NCIM 524 after 3 to 4 days; assay type: functional

SMILES | Activity (ACHN) | inhibition zone (IZ) (Pseudomonas aeruginosa [1]) | Activity (NCI-H460) | Activity (HCT-116) | inhibition zone (IZ) (Staphylococcus aureus [2]) | inhibition zone (IZ) (Escherichia coli [3]) | inhibition zone (IZ) [4] | Activity (Calu-1) | inhibition zone (IZ) (Aspergillus flavus [5]) | MIC (Klebsiella pneumoniae [6]) | inhibition zone (IZ) (Klebsiella pneumoniae [7]) | MIC [8] | MIC (Pseudomonas aeruginosa [9]) | MIC (Staphylococcus aureus [10]) | MIC (Talaromyces marneffei [11]) | inhibition zone (IZ) (Talaromyces marneffei [12]) | MIC (Aspergillus fumigatus [13]) | MIC (Escherichia coli [14]) | inhibition zone (IZ) (Aspergillus fumigatus [15]) | Activity (PANC-1) | also measured
CCOC(=O)CC(=O)c1cnc(Cl)cn1 | 30% | 21 mm | 34% | 40% | 23 mm | 24 mm | 25 mm | 31% | 22 mm | 6.25 µg/mL (≈ 27.3 µM) | 20 mm | 6.25 µg/mL (≈ 27.3 µM) | 6.25 µg/mL (≈ 27.3 µM) | 6.25 µg/mL (≈ 27.3 µM) | 6.25 µg/mL (≈ 27.3 µM) | 24 mm | 6.25 µg/mL (≈ 27.3 µM) | 6.25 µg/mL (≈ 27.3 µM) | 26 mm | 14% | MIC (Aspergillus flavus [16]): 6.25 µg/mL (≈ 27.3 µM)
CCOC(=O)CC(=O)c1cc2ccccc2cn1 | 30% | 22 mm | 17% | 29% | 16 mm | 19 mm | 23 mm | 21% | 27 mm | 12.5 µg/mL (≈ 51.4 µM) | 23 mm | 6.25 µg/mL (≈ 25.7 µM) | 12.5 µg/mL (≈ 51.4 µM) | 12.5 µg/mL (≈ 51.4 µM) | 6.25 µg/mL (≈ 25.7 µM) | 25 mm | 6.25 µg/mL (≈ 25.7 µM) | 12.5 µg/mL (≈ 51.4 µM) | 23 mm | 23% | MIC (Aspergillus flavus [16]): 6.25 µg/mL (≈ 25.7 µM)
CCOC(=O)CC(=O)c1ncccn1 | 10% | 22 mm | 20% | 23% | 22 mm | 24 mm | 18 mm | 17% | 22 mm | 6.25 µg/mL (≈ 32.2 µM) | 23 mm | 12.5 µg/mL (≈ 64.4 µM) | 6.25 µg/mL (≈ 32.2 µM) | 6.25 µg/mL (≈ 32.2 µM) | 12.5 µg/mL (≈ 64.4 µM) | 17 mm | 12.5 µg/mL (≈ 64.4 µM) | 6.25 µg/mL (≈ 32.2 µM) | 25 mm | 37% | MIC (Aspergillus flavus [16]): 12.5 µg/mL (≈ 64.4 µM)
